# dFosB activator: enhances mouse delta FosB homodimer DNA binding; activation, % at 25 µM; purified delta FosB, TAMRA-CDK5 oligo fluorescence polarization; percent of positive-control signal above neutral wells; 340,000 compounds, 0.99% hits;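 active means mean activation above about 17%, with every replicate also reaching it, limit read from the data, passing the limit was not always enough; inconclusive means only one of the two conditions met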
# CAL PDZ FP-1: blocks peptide binding to the human CAL PDZ domain. inhibition, % at 24.9 µM. AID 602252. purified CAL PDZ, TMR-peptide fluorescence polarization, 1 h. Q9HD26. 300,000 compounds, 0.92% hits;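 active means mean inhibition of at least 30% with at least half of replicates also reaching 30%; inconclusive means no clear call, values can overlap the other calls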;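 further: 0% = DMSO neutral control and 100% = excess unlabeled competitor peptide PRC23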
# SR-BI DiI-HDL act: SR-BI HDL lipid transfer activation | 320,000 compounds, 0.096% hits | AID 504775 | activation, % at 12.5 µM | CHO ldlA[mSR-BI] cells, DiI-HDL uptake fluorescence, 3 h; 100 = double the neutral-control signal;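 active means mean replicate activation of at least 60% and every replicate at or above 60%; inconclusive means mean or all-replicate condition met, but not both; inactive means mean below 60% and not all replicates reaching 60%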;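 further: 0% = median plate neutral-control signal and 100% = twice that signal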
#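 material = CHO ldlA[mSR-BI] cells | medium = Ham's F12 with 0.5% BSA, HEPES 25 mM, pH 7.4 | reagent = fluorescent DiI-HDL, 10 µg/mL final | compound dosing = single-point compound dose | incubation = 3 h, 37 °C | measured by = bottom-read fluorescence, 550/595 nm | measure = HDL uptake via cellular fluorescence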
# CAL PDZ FP-2: blocks peptide binding to human CAL PDZ domain | Q9HD26 | purified CAL PDZ, TMR-peptide fluorescence polarization, 1 h | inhibition, % at 20 µM | 330,000 compounds, 0.02% hits | AID 504414;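 active means highest replicate inhibition of at least 40%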;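 further: plate controls were DMSO neutral control wells for no effect and unlabeled competitor peptide control wells for full effect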
#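 material = purified tagged CAL PDZ domain construct (CerCALP) | compound dosing = 20 µM, one dose | times = 1 h at RT | measured by = fluorescence polarization from S- and P-plane intensities, G-factor corrected | read-out = inhibition from polarization loss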
# SR-BI HDL uptake: inhibitors of mouse SR-BI mediated HDL lipid uptake. Q61009. ldlA[mSR-BI] CHO cells, DiI-HDL uptake fluorescence, 3 h. inhibition, % at 12.5 µM. 320,000 compounds, 0.96% hits. AID 488896;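 active means mean replicate inhibition of at least 70% and a set share of replicates each scoring 70 or more; inconclusive means meets just one of the two criteria; inactive means fails both criteria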;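 further: 0% = median of neutral control wells and 100% = median of positive control wells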
# Target sequence (Q61009 whole entry, looked up): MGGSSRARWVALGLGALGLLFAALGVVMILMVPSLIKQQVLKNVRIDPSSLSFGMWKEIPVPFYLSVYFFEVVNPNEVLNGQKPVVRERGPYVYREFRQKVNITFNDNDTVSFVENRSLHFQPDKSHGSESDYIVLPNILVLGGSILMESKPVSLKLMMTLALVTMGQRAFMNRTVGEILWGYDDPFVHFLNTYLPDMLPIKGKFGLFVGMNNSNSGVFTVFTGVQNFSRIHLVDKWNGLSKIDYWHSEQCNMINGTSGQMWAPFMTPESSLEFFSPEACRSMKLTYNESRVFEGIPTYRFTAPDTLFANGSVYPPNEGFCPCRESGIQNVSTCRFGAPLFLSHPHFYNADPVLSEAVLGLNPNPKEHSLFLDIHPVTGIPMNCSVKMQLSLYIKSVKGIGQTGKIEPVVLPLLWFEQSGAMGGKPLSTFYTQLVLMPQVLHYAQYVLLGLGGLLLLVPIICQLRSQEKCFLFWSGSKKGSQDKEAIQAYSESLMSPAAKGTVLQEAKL
# * hit, by the source's call; ? = inconclusive; . = no result given; + = active, no number. The list is not random: actives were taken first. Their share in the collection is about 2.8%.
SMILES,dFosB activator,CAL PDZ FP-1,SR-BI DiI-HDL act,CAL PDZ FP-2,SR-BI HDL uptake
O=C(Nc1cc(Cl)cc(Cl)c1)N1CCCN(Cc2ccccc2)CC1,-3,37*,21,-1,-21
COCC1CCCN(C(=O)c2ccc3oc(CCCc4ccccc4)nc3c2)C1 (centres undefined),-1,-8,2,-2,-2
CS(=O)(=O)c1ccc2nc(NC(=O)c3ccccc3)sc2c1,0,-3,-35,-1,35
O=C(NC1CCc2ccccc21)c1cc(COc2cncc(Cl)c2)on1 (centres undefined),-10,-3,-25,0,25
Cc1ccc(-n2nc(C)cc2NC(=O)CC#N)cc1,2,-7,-16,0,16
Cc1cccc(NC(=O)CSc2nc(C3CC3)nc3ccccc23)c1,8,-1,-20,-2,20
Cc1ccc(NC(=O)CSc2nnc(Cc3ccccc3)c(=O)[nH]2)c(C)c1,-18,-6,20,-3,-20
CN(C)CCOC(=O)c1ccc2[nH]c3c(c2c1)CSCC3,28*,-2,.,-3,.
CN(C)S(=O)(=O)c1cccc(NC(=O)/C=C/c2ccccc2[N+](=O)[O-])c1,1,-2,-75,-2,75*
CCOC(=O)c1ccc(N=C2C(=S)N(c3ccc(C(=O)OCC)cc3)C(=N)N2/N=C/c2ccccc2)cc1,-5,-2,-76,-4,76*
CCC(=O)C1CCCN(C(=O)CCc2nnc(C3(c4ccc(Cl)cc4)CCC3)o2)C1 (centres undefined),-7,4,-2,1,2
COc1ccc(N2CCN(C(=S)NCc3ccc(C)cc3)CC2)cc1,9,32*,.,0,.
O=C(CCCC(=O)Nc1cccc(Br)c1)N/N=C/c1cc([N+](=O)[O-])ccc1O,-2,-2,7,-1,-7
COc1ccc(C)c2sc(N(CCCN(C)C)C(=O)c3ccc(S(=O)(=O)N4CCc5ccccc5C4)cc3)nc12,70*,2,16,0,-16
CN(C)c1ccc(CN(C(=O)c2ccccc2Br)C2CCS(=O)(=O)C2)cc1 (centres undefined),-4,10,-3,-2,3
Cc1ccc(-c2cc(C(=O)NCCc3ccc(S(N)(=O)=O)cc3)c3ccccc3n2)cc1,8,-3,-86,-1,86*
OCCNc1ncnc2c1c(-c1ccccc1)c(-c1ccccc1)n2Cc1ccco1,-17,66*,15,-2,-15
CCc1ccccc1NC(=O)CNCC(=O)Nc1ccccc1CC,-3,0,4,0,-4
Cn1ncc(Br)c1C(=O)N/N=C/c1cccc(OC2CSC2)c1,-7,-5,-24,-1,24
Cc1cc(=O)oc2cc(OCc3cc4c(cc3Cl)OCO4)ccc12,6,-7,-83,-1,83*
CCOC(=O)C(NC(=O)c1ccccc1)(Nc1cccc(C)n1)C(F)(F)F (centres undefined),-1,1,3,0,-3
O=C(NNC(=O)c1cc(F)c(F)cc1Cl)c1ccc(NS(=O)(=O)c2cccs2)cc1,-2,.,-14,-2,14
CCCC(=O)Nc1ccc(Cl)c(NC(=O)CC)c1,-13,-8,-14,-4,14
O=C(Nc1cccc(C(=O)N2CCCCC2)c1)C1CC1,3,81*,7,0,-7
COC(=O)c1cc(S(=O)(=O)N2CCCC(C)C2)c[nH]1 (centres undefined),-6,78*,-2,0,2
SMILES,dFosB activator,CAL PDZ FP-1,SR-BI DiI-HDL act,CAL PDZ FP-2,SR-BI HDL uptake
CCn1nnc(NC(=O)Cc2ccc(Cl)cc2)n1,7,102*,30,-1,-30
O=C(COC(=O)c1cc([N+](=O)[O-])ccc1N1CCOCC1)Nc1ccccc1OC(F)F,-8,.,-74,0,74*
O=C([C@@H]1CCCN1C(=O)c1cccs1)N1CCN(S(=O)(=O)c2cccc(F)c2)CC1,-7,.,3,0,-3
CCN(CC)Cc1cc(Nc2ccnc3cc(Cl)ccc23)ccc1O,44*,-2,7,0,-7
Cc1c(N(C)S(=O)(=O)c2ccc(Cl)c(C(=O)NCC(C)(C)N3CCOCC3)c2)c(=O)n(-c2ccccc2)n1C,-5,35*,9,-1,-9
O=C(O)c1ccc(-c2ccc(OS(=O)(=O)c3ccccc3F)cc2)cc1,2,45*,3,-3,-3
Cc1nnc(NC(=O)CN2CCN(Cc3ccc(F)cc3Cl)CC2)s1,-5,0,5,0,-5
Cc1ccc(S(=O)(=O)N2CCN(C(=O)N(C)C)CC2)cc1,0,-5,14,67*,-14
CCN1CCc2c(sc(NC(=O)C3COc4ccccc4O3)c2C(N)=O)C1 (centres undefined),-1,-10,-22,0,22
COc1cccc(/C=N/NC(=O)c2[nH]c(C)c(C(=O)N/N=C/c3cccc(OC)c3O)c2C)c1O,3,0,-125,1,125*
CCc1ccc(/C=N/N2CCN(c3ccccn3)CC2)cc1,-2,-3,-4,1,4
CC(=O)c1ccc(NC(=O)C2CCCN(S(=O)(=O)c3cccc4nonc34)C2)cc1 (centres undefined),-18,0,11,-1,-11
Cc1cc(C)c(OCC(=O)Nc2ccc3c(c2)OCO3)cc1C,2,+,-3,-2,3
CCN(c1ccc(OCC(=O)OCC(=O)c2c(N)n(C)c(=O)n(C)c2=O)cc1)S(=O)(=O)c1ccccc1,-13,2,.,-2,.
C=CCOc1ccc(/C=C/C(=O)OCc2csc(CC(=O)Nc3ccccc3C)n2)cc1,-4,0,-31,0,31
O=C(O)c1cc2ccccc2cc1Nc1ccccc1,-8,1,-21,2,21
C[C@H](CO)N1C[C@H](C)[C@@H](CN(C)Cc2ccc(C(=O)O)cc2)Oc2c(NS(=O)(=O)c3ccc(F)cc3)cccc2C1=O,-3,-1,0,0,0
CCOc1ccc(Nc2c3ccccc3nc3ccccc23)cc1,86*,-5,.,2,.
Cc1cccc(-c2ncc(CN3CCCC(CO)(Cc4cccc(Cl)c4)C3)cn2)c1 (centres undefined),-9,57*,.,16,.
Cc1cc(/C=C2/SC(=S)N(c3cccc(C(F)(F)F)c3)C2=O)c(C)n1-c1cccnc1,-10,0,-76,-3,76*
COc1ccc(/C=N/Nc2nc(Nc3ccccc3)nc(N3CCCCC3)n2)c(OC)c1,?,-2,-89,-1,89*
CC1CC2CCCC(O)=C2C(=O)O1 (centres undefined),11,-1,2,0,-2
O=C(Nc1cc(Cl)cc(Cl)c1)c1cccc(OC(F)F)c1,-10,.,-74,-1,74*
COCCCN(C(=O)C1CCC1)c1c(N)n(Cc2ccccc2)c(=O)[nH]c1=O,-2,-1,15,1,-15
Cc1ccc(CNC(=O)C2CC3Cn4c(nc5cc(Cl)c(Cl)cc54)C3N2C)o1 (centres undefined),3,0,3,0,-3
